This note sets out measurements from ChEMBL document CHEMBL1147268, “New triterpene glycosides from the stems of Anomospermum grandifolium” (2003).

In brackets after ≈: the same amount, converted by molar mass. Activity calls are given as the source filed them.

In test [1] the test system is Enterococcus faecalis. The test can be described thus: Antibacterial activity against Enterococcus faecalis ATCC 29212 at 250 ug/mL after 18 hrs by broth microdilution method. Type of test: functional, organism-based. The method, boiled down:
(§1)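 Broth microdilution in Mueller Hinton broth in 96-well plates, run in duplicate following NCCLS guidance. Pure compounds were tested at dilution intervals up to a top concentration of 120 or 250 µg/mL. Plates were incubated 18 h at 37 °C and read from below with a reflective viewer. DMSO served as blank control and ampicillin as positive control.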
A general note: In broth dilution the organism is exposed to a series of concentrations in liquid medium.

Test [2] relates to Staphylococcus aureus. As to the kind of experiment: Antibacterial activity against Staphylococcus aureus ATCC 25923 at 250 ug/mL after 18 hrs by broth microdilution method. The format is functional, organism-based. The method, boiled down:
as §1

A further test concerns Candida albicans. The test can be described thus: Antifungal activity against Candida albicans ATCC 3153 after 18 hrs by broth microdilution method. Type of test: functional. The following applies: ATCC 3153, 18 h. The method, boiled down:
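Candida albicans ATCC 3153 was tested by broth microdilution in Sabouraud broth in 96-well plates, in duplicate, per NCCLS. Pure compounds were tested at varied dilution intervals. Plates were incubated 18 h at 37 °C and read from below with a reflective viewer. MIC was taken from the growth end point. DMSO served as blank control and ketoconazole as positive control.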

For test [3], the system named is Escherichia coli. The test can be described thus: Antibacterial activity against Escherichia coli ATCC 25922 at 250 ug/mL after 18 hrs by broth microdilution method. The format is functional, organism-based. The method, boiled down: as §1
In test [4] the test system is Pseudomonas aeruginosa. The test can be described thus: Antibacterial activity against Pseudomonas aeruginosa ATCC 27853 at 250 ug/mL after 18 hrs by broth microdilution method. The format is functional, organism-based. An outline of the steps:
as §1

Test [5] has as its system Escherichia coli. The test can be described thus: Antibacterial activity against Escherichia coli ATCC 25922 at 120 ug/mL after 18 hrs by broth microdilution method. Type of test: functional, organism-based. An outline of the steps: as §1
Test [6] deals with Enterococcus faecalis. As to the kind of experiment: Antibacterial activity against Enterococcus faecalis ATCC 29212 at 120 ug/mL after 18 hrs by broth microdilution method. Type of test: functional, organism-based. An outline of the steps: as §1
Test [7] concerns Staphylococcus aureus. The test can be described thus: Antibacterial activity against Staphylococcus aureus ATCC 25923 at 120 ug/mL after 18 hrs by broth microdilution method. Type of test: functional, organism-based. An outline of the steps: as §1
Test [8] relates to Pseudomonas aeruginosa. The test can be described thus: Antibacterial activity against Pseudomonas aeruginosa ATCC 27853 at 120 ug/mL after 18 hrs by broth microdilution method. The format is functional, organism-based. An outline of the steps: as §1

Usually MIC stands for the smallest concentration in the dilution series that meets the test's criterion for growth inhibition. High values mean a need for much substance, low ones inhibition by little substance. With `CC(C)=C[C@H]1C[C@](C)(O)[C@@H]2[C@H]3CC[C@@H]4[C@@]5(C)CC[C@H](O[C@@H]6OC[C@H](O)[C@H](O[C@@H]7O[C@H](CO[C@@H]8O[C@H](CO)[C@@H](O)[C@H](O)[C@H]8O)[C@@H](O)[C@H](O)[C@H]7O)[C@H]6O[C@@H]6O[C@@H](CO)[C@H](O)[C@H]6O)C(C)(C)[C@@H]5CC[C@@]4(C)[C@@]34CO[C@@]2(C4)O1`, the result with Enterococcus faecalis [1], with Staphylococcus aureus [2], in the test with Escherichia coli [3] and in the test on Pseudomonas aeruginosa [4] was inactive. In the test with Candida albicans, the lowest concentration to inhibit growth (MIC) was 250 µg/mL (≈ 236 µM).
In turn, `CC(=O)N1CCN(c2ccc(OCC3COC(Cn4ccnc4)(c4ccc(Cl)cc4Cl)O3)cc2)CC1` (stereo not given) [KETOCONAZOLE] yielded an MIC against Candida albicans of 0.1 µg/mL (≈ 0.188 µM).
In the case of `CC(C)=C[C@H]1C[C@](C)(O)[C@@H]2[C@H]3CC[C@@H]4[C@@]5(C)CC[C@H](O[C@@H]6OC[C@H](O)[C@H](O[C@@H]7O[C@H](CO)[C@@H](O)[C@H](O)[C@H]7O)[C@H]6O[C@@H]6O[C@@H](CO)[C@H](O)[C@H]6O)C(C)(C)[C@@H]5CC[C@@]4(C)[C@@]34CO[C@@]2(C4)O1`, the result with Escherichia coli [5], in the test with Enterococcus faecalis [6], with Staphylococcus aureus [7] and in the test on Pseudomonas aeruginosa [8] was inactive.
